The species named for assay [1] is Cavia porcellus. Kind of assay: Inhibitory activity on atrial rate in isolated Guinea pig right atrea at 0.1 mg/mL concentration. The class given is functional, Cardiac atrium. Summed up: (§1)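 Right atria from male Hartley guinea pigs (450–550 g), loaded at 0.5 g, in Tyrode's solution at 37 °C gassed with 95% O2/5% CO2. Equilibrated at least 30 min until rate stable within 5 beats/min; spontaneous rate and contractile force recorded on polygraph after compound addition.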

The species entered for assay [2] is Rattus norvegicus. Put plainly: Inhibition of lipid peroxidation in rat liver microsomes. The class given is functional. Details: concentration or dose not given beside the values. The note with it: dose or concentration not given here. Summed up: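 Wistar rat liver microsomes (2.0 mg protein) in 83.5 mM KCl, 37.2 mM Tris-HCl pH 7.4 with 1 mM ADP, 10 µM FeCl3, 0.02 mM NADPH; compound added in DMF, tested at 10^-5 M. 37 °C, 20 min. Malondialdehyde measured by thiobarbituric acid method, A532; % inhibition, mean ± SD, n = 3–6.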
A general note: Liver microsomes are a subcellular fraction often used to study metabolism.

For assay [3], the species on record is Cavia porcellus. Put plainly: Inhibitory activity on atrial rate in isolated Guinea pig right atrea at 0.03 mg/mL concentration. The class given is functional, Cardiac atrium. Summed up: as §1
Assay [4] is filed under the species Cavia porcellus. Put plainly: Inhibitory activity on atrial rate in isolated Guinea pig right atrea at 0.3 mg/mL concentration. The class given is functional, Cardiac atrium. The method, boiled down:
as §1

Assay [5] is filed under the species Cavia porcellus. Put plainly: Inhibitory activity on atrial contractility in isolated Guinea pig right atrea at 0.1 mg/mL concentration p<0.05. The class given is functional, Cardiac atrium. The method, boiled down: as §1
The species entered for assay [6] is Cavia porcellus. Kind of assay: Inhibitory activity on atrial contractility in isolated Guinea pig right atrea at 0.03 mg/mL concentration p<0.05. The class given is functional, Cardiac atrium. The method, boiled down:
as §1

For assay [7], the species on record is Cavia porcellus. Put plainly: Inhibitory activity on atrial contractility in isolated Guinea pig right atrea at 0.3 mg/mL concentration. The class given is functional, Cardiac atrium. The method, boiled down:
as §1

For assay [8], the system named is Rattus norvegicus. Put plainly: Effect (10 mg/kg, iv) on coronary reperfusion-induced arrhythmias was assessed in anesthetized rats.(Intervals of ventricular tachycardia (VT)+ventricular fibrillation (VF) within 600 s. The class given is functional, Cardiac ventricle.
The species entered for assay [9] is Rattus norvegicus. Kind of assay: Inhibitory effect on production of active oxygen species by rat peritoneal exudate macrophages. Also noted: concentration or dose not given beside the values. The class given is functional. Summed up: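 Peritoneal exudate macrophages harvested 3 days after ip liquid paraffin (male Wistar rats), >90% viable. Assay: 125 mM sodium phosphate pH 6.5, 0.08 mM EDTA, 1.2 U LDH, 0.32 mM NADH, (2–3) × 10^6 cells, compound in DMF, 1 × 10^-4 M. Started with NADH.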

The test system of assay [10] is Rattus norvegicus. Put plainly: Effect (10 mg/kg, iv) on coronary reperfusion-induced arrhythmias was assessed in anesthetized rats.(Intervals of ventricular tachycardia (VT)+ventricular fibrillation (VF) within 600 s. The class given is functional, Cardiac ventricle.
For assay [11], the system named is Rattus norvegicus. Kind of assay: Effect (30 mg/kg, iv) on coronary reperfusion-induced arrhythmias was assessed in anesthetized rats. (Intervals of ventricular tachycardia (VT)+ventricular fibrillation (VF) within 600 s. The class given is functional, Cardiac ventricle.

For orientation: Inhibition means the drop in the measured response relative to a control, in per cent. In general, inhibition refers to the drop in the measured response relative to a control, in per cent. For `CCCCCCCCc1ccc(C(=O)COC2=C(O)C(=O)OC2C(O)CO)cc1` (stereo not drawn), the Inhibition is on record as -0.9% in the assay filed under Cavia porcellus [1]; -0.4% in the assay listed under Cavia porcellus [3]; 0.3% in the assay filed under Cavia porcellus [4]; 33.5% in the assay filed under Cavia porcellus [5]; 15.8% in the assay listed under Cavia porcellus [6]; 45% in the assay listed under Cavia porcellus [7]. The same compound gave an inhibition in the assay filed under Rattus norvegicus [2] of 88%. The same compound gave an Arrhythmias times in the assay with Rattus norvegicus [8] of 461.
`CCCCCCCCCCCCOC1=C(O)C(=O)OC1C(O)CO` (stereo not drawn): the inhibition in the assay filed under Rattus norvegicus [2] was found to be 91%. For the same compound, the Inhibition in the assay filed under Rattus norvegicus [9] amounted to 38.7%. Further, in the assay on Rattus norvegicus [10], the Arrhythmias times worked out at 49.
As for `CCOC1=C(O)C(=O)OC1C(O)CO` (stereo not drawn), in the assay on Rattus norvegicus [11], the Arrhythmias times is 591. The inhibition in the assay listed under Rattus norvegicus [2] is 2%.
